Experimental data: ChEMBL document CHEMBL1149285, “Identification of novel parasitic cysteine protease inhibitors using virtual screening. 1. The ChemBridge database” (J Med Chem, 2004)
Active and inactive are the calls of the source. The calls are words filed in the database; no cut-off is given here.

What was measured:
[1] = target: T1, Falcipain 2 (Plasmodium falciparum, UniProt Q9N6S8); test: Inhibition of Plasmodium falciparum recombinant falcipain-2
T1 sequence (Q9N6S8 whole entry): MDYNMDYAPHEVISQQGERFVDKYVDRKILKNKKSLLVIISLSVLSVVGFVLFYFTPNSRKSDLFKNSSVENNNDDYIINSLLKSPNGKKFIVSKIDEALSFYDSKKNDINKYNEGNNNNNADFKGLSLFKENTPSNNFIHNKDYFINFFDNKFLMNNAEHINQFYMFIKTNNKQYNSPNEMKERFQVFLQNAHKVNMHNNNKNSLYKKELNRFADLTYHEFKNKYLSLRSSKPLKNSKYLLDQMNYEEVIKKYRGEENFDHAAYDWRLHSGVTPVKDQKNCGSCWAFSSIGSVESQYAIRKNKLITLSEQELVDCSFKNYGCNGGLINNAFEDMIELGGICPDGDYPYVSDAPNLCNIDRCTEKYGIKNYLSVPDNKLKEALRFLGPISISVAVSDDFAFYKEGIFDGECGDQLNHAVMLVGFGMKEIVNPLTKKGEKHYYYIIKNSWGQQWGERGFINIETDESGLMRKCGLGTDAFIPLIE
Summary of the method: (§1)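 Equal amounts of recombinant enzyme preincubated 30 min at room temperature with serial inhibitor dilutions from DMSO stocks (DMSO at most 1% in assay) in 100 mM sodium acetate pH 5.5, 10 mM dithiothreitol. Z-Leu-Arg-AMC then added to 25 μM final; fluorescence followed 15 min at room temperature. IC50 taken from percent activity versus concentration plots.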

[2] = target: T2, Cysteine protease falcipain-3 (Plasmodium falciparum, UniProt Q9NBA7); test: Inhibition of Plasmodium falciparum recombinant falcipain-3; summary of the method: as §1
T2 sequence (Q9NBA7 whole entry): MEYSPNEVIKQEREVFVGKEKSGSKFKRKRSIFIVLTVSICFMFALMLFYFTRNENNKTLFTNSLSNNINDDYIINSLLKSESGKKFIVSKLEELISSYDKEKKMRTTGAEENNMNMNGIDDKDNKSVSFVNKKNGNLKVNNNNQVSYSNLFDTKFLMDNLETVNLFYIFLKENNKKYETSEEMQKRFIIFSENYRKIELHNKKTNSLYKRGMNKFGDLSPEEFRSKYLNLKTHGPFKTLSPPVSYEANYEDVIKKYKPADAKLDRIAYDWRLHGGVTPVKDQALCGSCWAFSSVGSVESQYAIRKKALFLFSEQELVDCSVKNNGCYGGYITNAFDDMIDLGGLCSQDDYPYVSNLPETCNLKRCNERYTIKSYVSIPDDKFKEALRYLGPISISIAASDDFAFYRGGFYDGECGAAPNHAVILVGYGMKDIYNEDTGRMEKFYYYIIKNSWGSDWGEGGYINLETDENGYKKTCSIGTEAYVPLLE

[3] = system: Plasmodium falciparum; test: Antiplasmodial activity against chloroquine-sensitive Plasmodium falciparum D6 after 48 hrs as LDH reporter activity; type: functional, organism-based; settings: D6, 48 h
Summary of the method: (§2)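 Asynchronous P. falciparum cultures (2% hematocrit, 2% parasitemia) were exposed to compound dilutions prepared in DMSO. They were incubated 48 h at 37 °C in a humidified chamber under 90% N2, 5% CO2, 5% O2. Growth was read as parasite lactate dehydrogenase activity using Malstat reagent. Medium-only and erythrocyte-only wells were included, with chloroquine and artemisinin as positive and DMSO as negative controls.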

[4] = system: Plasmodium falciparum; test: Antiplasmodial activity against chloroquine-resistant Plasmodium falciparum W2 as LDH activity after 48 hrs; type: functional, organism-based; settings: W2, 48 h; summary of the method: as §2
[5] = target: T3, Cysteine protease (Leishmania donovani, UniProt Q95WR6); test: Inhibition of Leishmania donovani cysteine protease
T3 sequence (Q95WR6 whole entry): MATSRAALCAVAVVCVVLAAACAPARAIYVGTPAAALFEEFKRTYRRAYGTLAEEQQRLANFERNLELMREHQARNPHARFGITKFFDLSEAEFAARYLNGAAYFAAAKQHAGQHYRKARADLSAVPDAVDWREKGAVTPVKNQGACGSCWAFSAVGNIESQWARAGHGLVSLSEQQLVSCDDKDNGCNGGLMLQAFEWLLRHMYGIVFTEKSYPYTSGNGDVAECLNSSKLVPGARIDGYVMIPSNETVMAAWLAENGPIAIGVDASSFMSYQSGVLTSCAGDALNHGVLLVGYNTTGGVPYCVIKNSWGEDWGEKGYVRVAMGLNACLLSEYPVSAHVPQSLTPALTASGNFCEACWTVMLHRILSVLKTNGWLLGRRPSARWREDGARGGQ

[6] = system: Leishmania donovani; test: Antileishmanial activity against Leishmania donovani promastigotes after 72 hrs by Alamar blue assay; type: functional, organism-based
Summary of the method: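 L. donovani promastigote culture at 2 × 10⁶ cells/mL given diluted compounds, incubated 72 h at 26 °C; growth read by Alamar blue. Pentamidine and amphotericin B as reference agents; IC50 computed from growth inhibition curve.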

[7] = system: Vero; test: Cytotoxicity against Vero cells by Neutral red assay; type: cell-based; settings: chlorocebus sabaeus
Summary of the method: (§3)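 VERO monkey kidney […] exposed to compounds alongside the antiparasitic assays, viability by Neutral Red uptake; highest concentration tested 23.8 μg/mL; IC50 computed from growth inhibition curve.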

[8] = system: Vero; test: Cytotoxicity against Vero cells at 23.8 ug/mL by Neutral red assay; type: cell-based; settings: chlorocebus sabaeus; summary of the method: as §3

Row | SMILES | IC50 [1] [µM] | IC50 [2] [µM] | EC50 [3] [µM] | EC50 [4] [µM] | IC50 [5] [µM] | IC50 [6] [µM] | IC50 [7] [µM] | Activity [6] | Activity [8]
1 | Oc1cccc(/C=N\c2cccc3c(/N=C/c4cccc(O)c4O)cccc23)c1O | 4.6 | 5.8 | 6.9 | 6.6 | 113 | 8.8 | 28.9 | – | –
2 | O=C(O)c1ccccc1N/N=C/c1ccc(/C=N/Nc2ccccc2C(=O)O)cc1 | 1 | 4.9 | 34.8 | 41 | 72 | – | – | inactive | Non-toxic
